Experimental data from different studies.
Lines come from different studies, so protocols differ.
Target: Insulin receptor (INSR, Homo sapiens, UniProt P06213)

Compound	read-out	method	tested at	remaining binding [%]
CN(C)C(=O)Cn1cc(-c2nc(C3(c4ccc(-c5cnc(N)nc5)cc4)CC3)no2)cn1	cell-free assay	competition with immobilised ligand	1 µM	90
Nc1ncc2c(n1)-c1c([nH]c3ccc(C#CC4CC4)cc13)CCCC2	binding	competition with immobilised ligand	1 µM	80
COc1cnc(Nc2cccc(S(N)(=O)=O)c2)nc1N1CCN(c2ccccc2)C(=O)C1	binding	competition with immobilised ligand	1 µM	96
C[C@@H](c1ccc(-n2cnc3c(N)ncnc32)cc1)N1CCc2nn(C)c(Cc3ccccc3)c2C1=O	binding	competition with immobilised ligand	0.1 µM	100
CCC(=O)N[C@H]1CC[C@@H](C(=O)N(C)c2ccc(-c3nc4ccccc4o3)cc2)C1	cell-free assay	competition with immobilised ligand	1 µM	91
C[C@@H]1CN(c2ccc3ncc(-c4ccc5[nH]nc(C6CC6)c5c4)n3n2)C[C@H](C)O1	binding	competition with immobilised ligand	50 nM	100
CCS(=O)(=O)c1cc2cc(C[C@](O)(CC(C)(C)c3ccc(F)cc3C(N)=O)C(F)(F)F)[nH]c2cn1	cell-free assay	competition with immobilised ligand	1 µM	94
C[C@H]1CCN(c2nccc(-c3cnn4ncccc34)n2)C1	binding	–	1 µM	69
O=C(Nc1cccnn1)N1CCC(=Cc2cccc(Oc3ccc(C(F)(F)F)cn3)c2)CC1	cell-free assay	competition with immobilised ligand	1 µM	100
O=C(c1ccc(Nc2nccc(-c3cc4ccccc4s3)n2)cc1)N1CCC(N2CCCC2)CC1	binding	competition with immobilised ligand	1 µM	66
O=C(Nc1c[nH]nc1C(=O)NC1CCNCC1)c1cc(F)cc(F)c1	binding	competition with immobilised ligand	1 µM	100
COc1ccnn2ncc(-c3ccnc(N(C)C)n3)c12	binding	–	1 µM	96
O=C(c1ccc(Nc2ncc(Cl)c(-c3ccc(Cl)s3)n2)cc1)N1CCC(N2CCCC2)CC1	binding	competition with immobilised ligand	1 µM	2.3
CN(C)c1nccc(-c2cnn3ncccc23)n1	binding	–	1 µM	79
FC(F)(F)Oc1cccc(-c2cnc3ccc(-c4ccncc4)nn23)c1	cell-free assay	competition with immobilised ligand	5 µM	88
CNC(=O)[C@@H]1CC[C@@H](n2c(-c3ccc4cnccc4c3)nc3ccc(C(=O)NCc4cccc(C(N)=O)c4)cc32)C1	binding	competition with immobilised ligand	1 µM	92
COc1ccc2c(c1)O[C@@H](c1ccc(OC)c(OC)c1)C[C@H]2NC(=O)C1(c2ccc3c(c2)OC(F)(F)O3)CC1	cell-free assay	competition with immobilised ligand	1 µM	79
N[C@@H]1CCN(c2nccc(-c3cnn4ncccc34)n2)C1	binding	–	1 µM	100
CC(C)(C)c1ccc(-c2nc(CBr)nn2-c2cccc(O)c2)cc1	cell-free assay	competition with immobilised ligand	10 µM	93
Cc1cc(NC(=O)c2cccc(S(F)(F)(F)(F)F)c2)cc(-n2ccn3nc(-c4cccnc4)cc23)c1	cell-free assay	competition with immobilised ligand	1 µM	100
Cc1cnc(Nc2ccc(C(=O)N3CCC(N4CCCC4)CC3)cc2)nc1-c1cc2ccccc2s1	binding	competition with immobilised ligand	1 µM	7.8
Cc1cnn2ncc(-c3ccnc(N(C)C)n3)c2c1	binding	–	1 µM	68
CS(=O)(=O)NCC[C@H](NC(=O)c1cncc2c1cnn2-c1ccc(F)cc1)c1ccnc(S(C)(=O)=O)c1	cell-free assay	competition with immobilised ligand	1 µM	92
CN(C)c1nccc(-c2cnc3ncccn23)n1	binding	–	1 µM	70
CN(C)c1ncnc(-c2ccc3nc(Nc4cc(CN5CCN(C(=O)CC(F)(F)F)CC5)ccn4)[nH]c3c2)c1Cl	cell-free assay	competition with immobilised ligand	1 µM	100
